The subject of assay [1] is RPMI-8226. The experiment in a line: Cell cycle arrest in human RPMI8226 cells assessed as decrease in S phase cell population after 24 hrs using propidium iodide and BrdU staining by flow cytometry. Type of assay: functional, cell-based. In short, it runs like this:
(§1)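 Asynchronously growing RPMI-8226 multiple myeloma cells were exposed for 24 h. Cells were double-stained with propidium iodide and BrdU and analysed by flow cytometry for G1, S, G2/M and BrdU-positive fractions. The subG1 population was taken as indicative of apoptosis.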

For assay [2], the system named is RPMI-8226. The assay is described as follows: Cell cycle arrest in human RPMI8226 cells assessed as reduction of actively replicating DNA level at 80 uM after 24 hrs using propidium iodide and BrdU staining by flow cytometry. It is filed as functional, cell-based. The procedure, abridged:
as §1
In general terms: Uptake of a labelled nucleoside into DNA is a usual measure of proliferation.

Assay [3] concerns the target MAP kinase-activated protein kinase 5 (Homo sapiens) (UniProt Q8IW41). The experiment in a line: Inhibition of human recombinant PRAK at 10 uM.
The target in assay [4] is T1, Retinoblastoma-associated protein (Homo sapiens) (UniProt P06400).
T1 sequence (whole entry): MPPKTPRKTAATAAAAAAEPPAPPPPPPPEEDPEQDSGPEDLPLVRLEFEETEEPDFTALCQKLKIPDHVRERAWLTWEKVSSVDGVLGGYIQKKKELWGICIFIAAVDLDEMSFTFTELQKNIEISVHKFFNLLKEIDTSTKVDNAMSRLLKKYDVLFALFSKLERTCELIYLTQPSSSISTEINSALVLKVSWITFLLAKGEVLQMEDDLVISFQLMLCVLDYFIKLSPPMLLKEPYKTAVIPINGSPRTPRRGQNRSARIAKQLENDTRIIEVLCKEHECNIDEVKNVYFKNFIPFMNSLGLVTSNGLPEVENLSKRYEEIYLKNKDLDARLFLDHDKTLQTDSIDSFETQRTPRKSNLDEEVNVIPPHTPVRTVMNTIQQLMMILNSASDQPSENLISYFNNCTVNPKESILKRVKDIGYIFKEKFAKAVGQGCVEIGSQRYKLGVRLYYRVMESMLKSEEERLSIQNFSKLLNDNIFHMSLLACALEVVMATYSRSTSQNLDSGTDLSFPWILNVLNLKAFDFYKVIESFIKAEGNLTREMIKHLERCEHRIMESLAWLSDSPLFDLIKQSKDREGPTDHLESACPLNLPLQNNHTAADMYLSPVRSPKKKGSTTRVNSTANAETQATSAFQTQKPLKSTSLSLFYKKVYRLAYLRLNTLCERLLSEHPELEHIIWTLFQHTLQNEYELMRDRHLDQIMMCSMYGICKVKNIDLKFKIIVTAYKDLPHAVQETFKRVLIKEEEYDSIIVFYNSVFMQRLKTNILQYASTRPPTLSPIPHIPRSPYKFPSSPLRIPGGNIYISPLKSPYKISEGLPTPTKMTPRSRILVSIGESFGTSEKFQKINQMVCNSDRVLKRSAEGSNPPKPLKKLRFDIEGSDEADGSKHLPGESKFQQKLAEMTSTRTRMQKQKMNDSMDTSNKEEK
The experiment in a line: Inhibition of retinoblastoma protein in human MCF7 cells assessed as reduction of CDK4 level at 2.5 to 40 uM after 24 hrs by immunoblotting. It is filed as cell-based. The procedure, abridged:
(§2)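 Asynchronous, exponentially growing MCF-7 cells were exposed 24 h to a range of concentrations. Total lysates were made in Laemmli buffer, run on SDS-PAGE and blotted to nitrocellulose. Membranes were probed overnight at 4 °C with specific or phosphospecific antibodies (pRb S249/T252, S780, S795, S807/811), with tubulin as loading control and ECL detection.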
(In general: In western blotting, separated proteins are transferred to a membrane and probed.)

The test system of assay [5] is CCRF-CEM. The assay is described as follows: Cytotoxicity against human CEM cells after 72 hrs by fluoroskan ascent microplate reader analysis. It is filed as functional, cell-based. In short, it runs like this:
(§3)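 Cells were grown in DMEM with 10% FCS and 4 mM glutamine at 37 °C under CO2, then plated at densities suited to each line. Compounds were added as 3-fold dilutions in triplicate for 72 h.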

The test system of assay [6] is U-266. The experiment in a line: Induction of apoptosis in human U266 cells at 10 uM after 24 hrs. Type of assay: functional, cell-based.
The target in assay [7] is T1, Retinoblastoma-associated protein (Homo sapiens). The assay is described as follows: Inhibition of retinoblastoma protein in human MCF7 cells assessed as reduction of CDK6 level at 2.5 to 40 uM after 24 hrs by immunoblotting. Type of assay: cell-based. The procedure, abridged: as §2
Assay [8] has as its target Cyclin-dependent kinase 7/ cyclin H (Homo sapiens) (UniProt P51946+P50613). The assay is described as follows: Inhibition of human recombinant CDK7/cyclin H/MAT1 at 10 uM. It is filed as protein-complex assay.
For assay [9], the system named is MCF7. The experiment in a line: Cell cycle arrest in human MCF7 cells assessed as reduction of actively replicating DNA level at 80 uM after 24 hrs using propidium iodide and BrdU staining by flow cytometry. It is filed as functional, cell-based. The procedure, abridged:
(§4)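 Subconfluent MCF-7 cells were treated for 24 h at a range of concentrations. They were pulse-labelled with 10 μM BrdU for 30 min at 37 °C, then trypsinized and fixed in ice-cold 70% ethanol. DNA was denatured in 2 M HCl and neutralized with borate. Cells were stained with fluorescein anti-BrdU and with propidium iodide plus RNase A, then analysed by flow cytometry at 488 nm.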

Assay [10] concerns HeLa. The assay is described as follows: Cytotoxicity against human HeLa cells after 72 hrs by fluoroskan ascent microplate reader analysis. Type of assay: functional, cell-based. In short, it runs like this: as §3
In assay [11] the target is Glycogen synthase kinase-3 alpha (Homo sapiens) (UniProt P49840). The assay is described as follows: Inhibition of human recombinant GSK3A at 10 uM.
The test system of assay [12] is RPMI-8226. The assay is described as follows: Induction of apoptosis in human RPMI8226 cells assessed as down-regulation of Mcl-1 after 24 hrs by immunoblot analysis. It is filed as functional, cell-based. In short, it runs like this:
(§5)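 RPMI-8226 cells were treated continuously for 24 h, and total lysates were made in Laemmli buffer, run on SDS-PAGE and blotted to nitrocellulose. Loading was checked with Ponceau-S. Membranes were blocked in milk or BSA, probed overnight at 4 °C with antibodies to PARP, caspase-3 and Mcl-1, then peroxidase secondary (1:2000), with ECL detection.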

Assay [13] deals with Casein kinase II (Homo sapiens) (UniProt P67870+P68400+P19784). The experiment in a line: Inhibition of human recombinant CK2 at 10 uM. Type of assay: protein-complex assay.
Assay [14] deals with CDK9/cyclin T1 (Homo sapiens) (UniProt O60563+P50750). The experiment in a line: Inhibition of human recombinant CDK9/cyclin T1 at 10 uM. It is filed as protein-complex assay.
Assay [15] has as its system MCF7. The experiment in a line: Cell cycle arrest in human MCF7 cells assessed as accumulation at G1 phase after 24 hrs using propidium iodide and BrdU staining by flow cytometry. Type of assay: functional, cell-based. The procedure, abridged: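 Subconfluent cells treated 24 h at varying concentrations, pulsed with 10 μM BrdU for 30 min at 37 °C, then trypsinized, fixed in ice-cold 70% ethanol and DNA denatured in 2 M HCl. After staining with fluorescein anti-BrdU (1:50), propidium iodide (0.1 mg/mL) and RNase A (0.5 mg/mL), cells were read by flow cytometry with a 488 nm laser.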

For assay [16], the system named is MCF7. The experiment in a line: Cell cycle arrest in human MCF7 cells assessed as decrease in S phase cell population after 24 hrs using propidium iodide and BrdU staining by flow cytometry. Type of assay: functional, cell-based. In short, it runs like this: as §4
For assay [17], the system named is HOS. The experiment in a line: Cytotoxicity against human HOS cells after 72 hrs by fluoroskan ascent microplate reader analysis. Type of assay: functional, cell-based. The procedure, abridged: as §3
Assay [18] concerns RPMI-8226. The assay is described as follows: Induction of apoptosis in human RPMI8226 cells assessed as induction of PARP cleavage after 24 hrs by immunoblot analysis. Type of assay: functional, cell-based. The procedure, abridged:
as §5

Structures are written as SMILES. Calls of active or inactive are those of the source. The calls are words filed in the database; no cut-off is given here.

The term inhibition denotes how much of the control response was suppressed. What is called IC50 is the point on the concentration scale where inhibition reaches its midpoint.

Chain of MAP kinase-activated protein kinase 5 (Homo sapiens) (Q8IW41 whole entry): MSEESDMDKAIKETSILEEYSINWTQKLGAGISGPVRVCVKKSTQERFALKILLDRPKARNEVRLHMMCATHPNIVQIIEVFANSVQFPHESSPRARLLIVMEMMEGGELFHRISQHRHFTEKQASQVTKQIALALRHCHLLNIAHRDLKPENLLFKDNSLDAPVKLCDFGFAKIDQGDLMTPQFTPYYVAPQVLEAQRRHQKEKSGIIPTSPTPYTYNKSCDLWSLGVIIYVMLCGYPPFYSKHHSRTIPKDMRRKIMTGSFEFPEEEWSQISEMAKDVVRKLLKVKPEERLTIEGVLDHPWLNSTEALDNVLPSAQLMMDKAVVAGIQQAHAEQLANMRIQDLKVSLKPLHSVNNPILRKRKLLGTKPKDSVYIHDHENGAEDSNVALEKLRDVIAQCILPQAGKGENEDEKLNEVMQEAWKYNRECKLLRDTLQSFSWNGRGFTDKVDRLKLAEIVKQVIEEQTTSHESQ
Chain of Glycogen synthase kinase-3 alpha (Homo sapiens) (P49840 2-483 limits assumed): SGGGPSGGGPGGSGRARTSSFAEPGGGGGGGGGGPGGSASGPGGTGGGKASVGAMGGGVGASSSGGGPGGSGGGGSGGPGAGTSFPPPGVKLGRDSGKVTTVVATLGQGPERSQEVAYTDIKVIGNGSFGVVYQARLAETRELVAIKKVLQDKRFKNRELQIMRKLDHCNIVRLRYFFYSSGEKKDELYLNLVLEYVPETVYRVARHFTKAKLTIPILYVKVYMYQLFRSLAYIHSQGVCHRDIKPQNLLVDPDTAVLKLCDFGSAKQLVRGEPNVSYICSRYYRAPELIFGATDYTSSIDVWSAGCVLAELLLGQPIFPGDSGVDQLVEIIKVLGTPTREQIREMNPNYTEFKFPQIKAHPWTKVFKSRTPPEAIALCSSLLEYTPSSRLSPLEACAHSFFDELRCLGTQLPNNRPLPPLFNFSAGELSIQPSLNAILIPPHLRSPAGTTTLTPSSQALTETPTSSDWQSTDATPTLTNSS

As for `CC[C@H](CO)Nc1nc(NCc2ccccc2)c2[nH]nc(C(C)C)c2n1`, the result in assay [1], in assay [2], in assay [6], in assay [9], in assay [12] and in assay [16] was Active. In assay [18], the outcome was Active. Moreover, the inhibition in assay [3] amounted to 30%; in assay [8], 96%; in [11] it was 32%; in assay [13] it was 19%; in assay [14] it was 90%. Also, the inhibition entry in assay [4] is “Active”. Besides, the 50% inhibitory concentration (IC50) in assay [5] amounted to 3.8 µM; in assay [10], 6.9 µM; in assay [17], 7.5 µM. Further, the inhibition result in [7] was “inactive”. The outcome in [15] was inactive.

Source of the values: ChEMBL document CHEMBL1765057, “Pyrazolo[4,3-d]pyrimidine bioisostere of roscovitine: evaluation of a novel selective inhibitor of cyclin-dependent kinases with antiproliferative activity” (J Med Chem, 2011).
